From ChEMBL document CHEMBL4028848, “Discovery of N-{4-[5-(4-Fluorophenyl)-3-methyl-2-methylsulfanyl-3H-imidazol-4-yl]-pyridin-2-yl}-acetamide (CBS-3595), a Dual p38α MAPK/PDE-4 Inhibitor with Activity against TNFα-Related Diseases” (J Med Chem, 2017)
Calls of active or inactive are those of the source. The calls are words filed in the database; no cut-off is given here.

Assays:
[1] = Inhibition of PDE4 in human U937 cells assessed as [3H]cAMP hydrolysis; format: cell-based
[2] = biological target: 3',5'-cyclic-AMP phosphodiesterase 4A (Homo sapiens, UniProt P27815); assay: Inhibition of human PDE4A4 expressed in sf9 cells
[3] = biological target: 3',5'-cyclic-AMP phosphodiesterase 4B (Homo sapiens, UniProt Q07343); assay: Inhibition of human PDE4B1 expressed in sf9 cells
[4] = biological target: 3',5'-cyclic-AMP phosphodiesterase 4C (Homo sapiens, UniProt Q08493); assay: Inhibition of human PDE4C1 expressed in sf9 cells
[5] = biological target: T1, 3',5'-cyclic-AMP phosphodiesterase 4D (Homo sapiens, UniProt Q08499); assay: Inhibition of human PDE4D2 expressed in sf9 cells
[6] = biological target: T1, 3',5'-cyclic-AMP phosphodiesterase 4D; assay: Inhibition of human PDE4D3 expressed in sf9 cells
Homo sapiens [7] = organism: Homo sapiens; assay: Inhibition of PDE3 in human U937 cells assessed as [3H]cAMP hydrolysis at 10 uM; format: cell-based
[8] = biological target: RAF proto-oncogene serine/threonine-protein kinase (Homo sapiens) (UniProt P04049); assay: Inhibition of c-RAF (unknown origin) at 10 uM relative to control
[9] = biological target: Mitogen-activated protein kinase 9 (Homo sapiens) (UniProt P45984); assay: Inhibition of JNK2alpha2 (unknown origin) at 10 uM relative to control
[10] = biological target: Mitogen-activated protein kinase 13 (Homo sapiens) (UniProt O15264); assay: Inhibition of p38MAPK delta (unknown origin) at 10 uM relative to control
[11] = biological target: Mitogen-activated protein kinase 14 (Homo sapiens, UniProt Q16539); assay: Inhibition of P38 MAPKalpha in LPS-stimulated human whole blood assessed as decrease in TNFalpha level
[12] = Tmax in human at 10 mg, po administered as single dose; format: ADME, organism-based; settings: in vivo
In short: (§1)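 Healthy subjects received single oral doses of 10, 20, 30 or 50 mg in a placebo-controlled, single-blind, randomized consecutive-dose study; 10 mg was also given fasting vs fed in a crossover. Plasma drug was sampled pre-dose and from 0.25 to 36 h post-dose. Mean Tmax was taken from individual concentration–time profiles.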

[13] = Tmax in human at 50 mg, po administered as single dose; format: ADME, organism-based; settings: in vivo; in short: as §1
[14] = Tmax in fasting human at 10 mg, po administered as single dose; format: ADME, organism-based; settings: in vivo; in short: as §1
[15] = Tmax in fed human at 10 mg, po administered as single dose; format: ADME, organism-based; settings: in vivo; in short: as §1
[16] = Tmax in human at 20 mg, po administered as single dose; format: ADME, organism-based; settings: in vivo; in short: as §1
[17] = Tmax in human at 30 mg, po administered as single dose; format: ADME, organism-based; settings: in vivo; in short: as §1
[18] = Cmax in human at 10 mg, po administered as single dose; format: ADME, organism-based; parameters: dose 10 mg, route oral; settings: in vivo
In short: (§2)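 Oral single-dose PK; plasma concentrations of parent and metabolite measured. Dogs: blood sampled 0.25 to 24 h after dosing. Humans: healthy subjects, placebo-controlled single-blind randomized consecutive dosing, plasma sampled predose and 0.25–36 h post dose. 10 mg also given fasting and fed in crossover. Parameters derived from individual concentration–time profiles.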

[19] = Cmax in human at 50 mg, po administered as single dose; format: ADME, organism-based; parameters: dose 50 mg, route oral; settings: in vivo
[20] = Cmax in fasting human at 10 mg, po administered as single dose; format: ADME, organism-based; parameters: dose 10 mg, route oral; settings: in vivo
In short: (§3)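 Placebo-controlled, single-blind, randomized, consecutive-dosing study in healthy subjects given single oral doses, with 10 mg also given fasting and fed in a crossover. Plasma parent and active metabolite were measured predose and from 0.25 to 36 h post dose. PK parameters were derived from individual concentration–time profiles and reported as means.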

[21] = Cmax in fed human at 10 mg, po administered as single dose; format: ADME, organism-based; parameters: dose 10 mg, route oral; settings: in vivo; in short: as §3
[22] = Cmax in human at 20 mg, po administered as single dose; format: ADME, organism-based; parameters: dose 20 mg, route oral; settings: in vivo; in short: as §2
[23] = Cmax in human at 30 mg, po administered as single dose; format: ADME, organism-based; parameters: dose 30 mg, route oral; settings: in vivo; in short: as §2
[24] = AUC (0 to t) in human at 10 mg, po administered as single dose; format: ADME, organism-based; settings: in vivo; in short: as §3
[25] = AUC (0 to t) in human at 50 mg, po administered as single dose; format: ADME, organism-based; settings: in vivo; in short: as §3
[26] = AUC (0 to t) in fasting human at 10 mg, po administered as single dose; format: ADME, organism-based; settings: in vivo; in short: as §3
[27] = AUC (0 to t) in fed human at 10 mg, po administered as single dose; format: ADME, organism-based; settings: in vivo; in short: as §3
[28] = AUC (0 to t) in human at 20 mg, po administered as single dose; format: ADME, organism-based; settings: in vivo; in short: as §3
[29] = AUC (0 to t) in human at 30 mg, po administered as single dose; format: ADME, organism-based; settings: in vivo; in short: as §3
[30] = AUC (0 to infinity) in human at 10 mg, po administered as single dose; format: ADME, organism-based; parameters: dose 10 mg, time infinity, route oral; settings: in vivo; in short: as §3
[31] = AUC (0 to infinity) in human at 50 mg, po administered as single dose; format: ADME, organism-based; parameters: dose 50 mg, time infinity, route oral; settings: in vivo; in short: as §3
[32] = AUC (0 to infinity) in fasting human at 10 mg, po administered as single dose; format: ADME, organism-based; parameters: dose 10 mg, time infinity, route oral; settings: in vivo; in short: as §3
[33] = AUC (0 to infinity) in fed human at 10 mg, po administered as single dose; format: ADME, organism-based; parameters: dose 10 mg, route oral, time infinity; settings: in vivo; in short: as §3
[34] = AUC (0 to infinity) in human at 20 mg, po administered as single dose; format: ADME, organism-based; parameters: dose 20 mg, time infinity, route oral; settings: in vivo; in short: as §3
[35] = AUC (0 to infinity) in human at 30 mg, po administered as single dose; format: ADME, organism-based; parameters: dose 30 mg, time infinity, route oral; settings: in vivo; in short: as §3
[36] = Half life in human at 10 mg, po administered as single dose; format: ADME, organism-based; settings: in vivo; in short: as §2
[37] = Half life in human at 50 mg, po administered as single dose; format: ADME, organism-based; settings: in vivo; in short: as §2
[38] = Half life in fasting human at 10 mg, po administered as single dose; format: ADME, organism-based; settings: in vivo; in short: as §2
[39] = Half life in fed human at 10 mg, po administered as single dose; format: ADME, organism-based; settings: in vivo; in short: as §2
[40] = Half life in human at 20 mg, po administered as single dose; format: ADME, organism-based; settings: in vivo; in short: as §2
[41] = Half life in human at 30 mg, po administered as single dose; format: ADME, organism-based; settings: in vivo; in short: as §2
Homo sapiens [42] = assay: Toxicity in human assessed as effect on CNS at 50 mg, po administered as single dose; format: organism-based; settings: in vivo
In short: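 Single oral 50 mg dose given to healthy subjects in a placebo-controlled, single-blind, randomized FIH study. Adverse events, vital signs and physical findings were recorded, including CNS effects.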

[43] = Fraction unbound in human plasma; format: ADME, cell-free
In short: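 Plasma protein binding measured in human, Sprague–Dawley rat and Cynomolgus monkey plasma at 1, 10 and 30 μM compound. Reported as unbound fraction (%).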

[44] = biological target: cGMP-specific 3',5'-cyclic phosphodiesterase (Homo sapiens) (UniProt O76074); assay: Inhibition of PDE5 in human U937 cells assessed as [3H]cAMP hydrolysis at 10 uM; format: cell-based
Rattus norvegicus = assay: In vivo inhibition of P38 MAPKalpha in Lewis rat assessed as decrease in LPS-stimulated TNFalpha level in serum at 10 mg/kg, po pretreated for 1 hr followed by LPS addition measured after 1.5 hrs post dose relative to control; format: functional
In short: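 Lewis rats, n = 8/group: females dosed orally at 10 mg/kg at −1, −3 or −5 h relative to LPS challenge, plus one male group dosed at −1 h. Male and female vehicle controls were given at −1 h. Serum TNFα was measured after LPS and compared with vehicle.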

T1 sequence (Q08499 whole entry): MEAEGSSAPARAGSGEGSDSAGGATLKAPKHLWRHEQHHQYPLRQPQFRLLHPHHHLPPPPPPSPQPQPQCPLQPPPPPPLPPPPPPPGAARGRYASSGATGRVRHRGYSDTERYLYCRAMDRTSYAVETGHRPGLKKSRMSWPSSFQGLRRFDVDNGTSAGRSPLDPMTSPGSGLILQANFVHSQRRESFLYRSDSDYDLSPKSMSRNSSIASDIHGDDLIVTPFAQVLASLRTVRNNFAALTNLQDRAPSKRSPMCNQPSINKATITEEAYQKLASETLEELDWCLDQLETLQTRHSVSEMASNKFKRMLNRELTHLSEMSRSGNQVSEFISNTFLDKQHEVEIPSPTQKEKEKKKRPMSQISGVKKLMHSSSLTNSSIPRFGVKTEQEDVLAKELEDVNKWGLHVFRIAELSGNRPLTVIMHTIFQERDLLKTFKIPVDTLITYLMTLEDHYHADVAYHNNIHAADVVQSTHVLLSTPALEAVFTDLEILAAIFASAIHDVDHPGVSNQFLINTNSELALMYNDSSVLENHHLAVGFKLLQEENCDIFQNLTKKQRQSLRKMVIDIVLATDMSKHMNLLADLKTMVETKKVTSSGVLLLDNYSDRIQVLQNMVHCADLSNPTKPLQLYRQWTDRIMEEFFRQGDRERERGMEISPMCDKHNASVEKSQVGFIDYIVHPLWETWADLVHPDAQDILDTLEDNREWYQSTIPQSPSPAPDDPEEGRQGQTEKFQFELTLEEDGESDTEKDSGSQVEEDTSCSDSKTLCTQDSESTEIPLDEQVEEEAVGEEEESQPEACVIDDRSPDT
Chain of 3',5'-cyclic-AMP phosphodiesterase 4A (P27815 whole entry): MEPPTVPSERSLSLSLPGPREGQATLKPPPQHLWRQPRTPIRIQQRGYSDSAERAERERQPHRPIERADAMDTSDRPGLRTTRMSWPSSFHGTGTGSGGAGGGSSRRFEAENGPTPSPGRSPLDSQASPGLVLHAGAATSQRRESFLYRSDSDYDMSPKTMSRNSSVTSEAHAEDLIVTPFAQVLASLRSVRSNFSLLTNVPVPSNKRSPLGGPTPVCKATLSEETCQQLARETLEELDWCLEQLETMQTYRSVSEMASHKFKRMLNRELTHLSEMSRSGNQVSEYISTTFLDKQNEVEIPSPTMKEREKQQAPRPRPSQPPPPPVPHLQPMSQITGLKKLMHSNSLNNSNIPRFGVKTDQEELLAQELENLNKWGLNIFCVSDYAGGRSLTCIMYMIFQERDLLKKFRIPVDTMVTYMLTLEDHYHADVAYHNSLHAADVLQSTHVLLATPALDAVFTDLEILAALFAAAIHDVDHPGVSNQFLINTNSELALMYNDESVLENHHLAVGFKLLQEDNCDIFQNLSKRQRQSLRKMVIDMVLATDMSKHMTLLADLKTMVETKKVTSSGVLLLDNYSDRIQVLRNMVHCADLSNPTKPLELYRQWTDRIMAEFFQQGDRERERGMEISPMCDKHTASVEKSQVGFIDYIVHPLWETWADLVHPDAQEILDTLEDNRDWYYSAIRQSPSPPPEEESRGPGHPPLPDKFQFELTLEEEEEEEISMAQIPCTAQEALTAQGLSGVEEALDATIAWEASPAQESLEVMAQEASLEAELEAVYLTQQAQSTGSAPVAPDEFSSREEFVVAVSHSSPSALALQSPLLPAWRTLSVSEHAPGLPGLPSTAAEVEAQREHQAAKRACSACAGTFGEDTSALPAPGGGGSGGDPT
Chain of Mitogen-activated protein kinase 14 (Q16539 whole entry): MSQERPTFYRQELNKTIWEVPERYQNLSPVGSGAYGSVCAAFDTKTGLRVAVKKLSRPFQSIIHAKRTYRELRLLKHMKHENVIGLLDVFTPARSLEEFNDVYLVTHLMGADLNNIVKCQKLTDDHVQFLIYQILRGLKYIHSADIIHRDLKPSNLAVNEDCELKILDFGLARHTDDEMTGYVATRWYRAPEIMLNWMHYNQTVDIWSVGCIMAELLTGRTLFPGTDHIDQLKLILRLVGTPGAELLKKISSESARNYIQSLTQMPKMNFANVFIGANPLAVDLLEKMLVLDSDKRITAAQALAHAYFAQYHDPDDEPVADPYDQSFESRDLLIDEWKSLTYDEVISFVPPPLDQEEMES
Chain of 3',5'-cyclic-AMP phosphodiesterase 4C (Q08493 whole entry): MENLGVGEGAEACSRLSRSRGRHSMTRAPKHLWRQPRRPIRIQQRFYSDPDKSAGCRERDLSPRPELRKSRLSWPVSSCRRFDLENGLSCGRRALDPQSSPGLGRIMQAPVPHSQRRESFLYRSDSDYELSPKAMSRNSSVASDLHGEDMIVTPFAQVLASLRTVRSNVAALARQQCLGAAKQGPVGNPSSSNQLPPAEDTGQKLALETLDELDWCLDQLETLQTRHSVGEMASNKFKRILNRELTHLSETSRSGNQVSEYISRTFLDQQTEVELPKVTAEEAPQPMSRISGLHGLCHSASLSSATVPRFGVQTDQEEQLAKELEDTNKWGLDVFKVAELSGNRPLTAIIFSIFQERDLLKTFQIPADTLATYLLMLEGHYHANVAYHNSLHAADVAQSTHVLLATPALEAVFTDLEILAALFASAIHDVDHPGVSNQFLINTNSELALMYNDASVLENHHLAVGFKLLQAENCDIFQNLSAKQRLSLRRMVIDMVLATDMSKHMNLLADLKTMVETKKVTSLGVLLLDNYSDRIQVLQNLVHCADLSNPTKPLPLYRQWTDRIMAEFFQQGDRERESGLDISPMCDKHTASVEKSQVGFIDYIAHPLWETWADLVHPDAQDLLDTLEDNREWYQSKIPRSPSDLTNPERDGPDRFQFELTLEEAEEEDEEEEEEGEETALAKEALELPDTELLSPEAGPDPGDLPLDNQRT
Chain of 3',5'-cyclic-AMP phosphodiesterase 4B (Q07343 whole entry): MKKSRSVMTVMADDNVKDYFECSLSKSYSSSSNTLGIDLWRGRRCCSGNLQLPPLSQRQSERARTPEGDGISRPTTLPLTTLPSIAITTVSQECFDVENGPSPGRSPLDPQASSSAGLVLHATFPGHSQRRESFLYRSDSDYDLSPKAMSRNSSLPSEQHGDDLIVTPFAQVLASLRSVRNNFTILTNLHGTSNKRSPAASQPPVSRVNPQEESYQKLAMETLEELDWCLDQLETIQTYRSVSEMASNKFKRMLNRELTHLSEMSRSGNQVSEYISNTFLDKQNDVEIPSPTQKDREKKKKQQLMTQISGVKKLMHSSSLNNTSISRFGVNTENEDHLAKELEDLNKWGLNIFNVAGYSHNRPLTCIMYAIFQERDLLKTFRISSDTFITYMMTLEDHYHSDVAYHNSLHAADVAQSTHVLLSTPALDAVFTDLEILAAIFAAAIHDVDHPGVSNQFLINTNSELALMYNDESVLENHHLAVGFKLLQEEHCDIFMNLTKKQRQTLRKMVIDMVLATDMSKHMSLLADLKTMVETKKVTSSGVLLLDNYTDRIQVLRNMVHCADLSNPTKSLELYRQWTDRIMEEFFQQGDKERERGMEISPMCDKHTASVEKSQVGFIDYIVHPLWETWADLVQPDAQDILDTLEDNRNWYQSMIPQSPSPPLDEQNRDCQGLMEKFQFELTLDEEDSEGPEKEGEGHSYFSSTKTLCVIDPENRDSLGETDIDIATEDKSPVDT
Chain of RAF proto-oncogene serine/threonine-protein kinase (Homo sapiens) (P04049 whole entry): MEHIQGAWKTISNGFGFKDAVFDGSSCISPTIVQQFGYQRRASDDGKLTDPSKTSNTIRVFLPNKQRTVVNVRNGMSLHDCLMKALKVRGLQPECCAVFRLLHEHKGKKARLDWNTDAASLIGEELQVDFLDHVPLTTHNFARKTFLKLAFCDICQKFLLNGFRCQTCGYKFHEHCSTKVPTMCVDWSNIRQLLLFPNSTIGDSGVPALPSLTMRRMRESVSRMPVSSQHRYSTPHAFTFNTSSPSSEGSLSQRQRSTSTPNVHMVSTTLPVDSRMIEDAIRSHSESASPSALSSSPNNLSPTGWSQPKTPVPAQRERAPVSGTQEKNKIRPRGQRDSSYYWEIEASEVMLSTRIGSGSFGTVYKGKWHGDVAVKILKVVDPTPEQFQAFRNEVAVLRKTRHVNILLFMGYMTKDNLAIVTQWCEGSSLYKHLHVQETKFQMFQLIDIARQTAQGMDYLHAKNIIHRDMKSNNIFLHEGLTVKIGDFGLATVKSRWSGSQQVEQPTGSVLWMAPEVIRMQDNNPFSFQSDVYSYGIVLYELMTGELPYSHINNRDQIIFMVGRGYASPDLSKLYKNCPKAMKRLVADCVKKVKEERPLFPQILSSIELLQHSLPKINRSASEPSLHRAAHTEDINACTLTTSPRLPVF
Chain of Mitogen-activated protein kinase 9 (Homo sapiens) (P45984 whole entry, looked up): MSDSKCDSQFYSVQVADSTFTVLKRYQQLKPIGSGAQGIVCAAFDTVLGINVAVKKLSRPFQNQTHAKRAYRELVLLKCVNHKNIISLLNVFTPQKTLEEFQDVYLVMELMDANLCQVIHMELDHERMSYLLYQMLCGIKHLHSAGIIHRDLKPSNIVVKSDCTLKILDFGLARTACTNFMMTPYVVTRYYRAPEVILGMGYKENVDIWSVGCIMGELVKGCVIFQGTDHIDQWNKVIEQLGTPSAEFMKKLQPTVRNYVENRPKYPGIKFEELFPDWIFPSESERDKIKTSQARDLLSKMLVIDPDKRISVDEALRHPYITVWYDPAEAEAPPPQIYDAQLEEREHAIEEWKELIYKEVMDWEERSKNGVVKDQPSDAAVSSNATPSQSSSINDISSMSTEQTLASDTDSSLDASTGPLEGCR
Chain of Mitogen-activated protein kinase 13 (Homo sapiens) (O15264 whole entry): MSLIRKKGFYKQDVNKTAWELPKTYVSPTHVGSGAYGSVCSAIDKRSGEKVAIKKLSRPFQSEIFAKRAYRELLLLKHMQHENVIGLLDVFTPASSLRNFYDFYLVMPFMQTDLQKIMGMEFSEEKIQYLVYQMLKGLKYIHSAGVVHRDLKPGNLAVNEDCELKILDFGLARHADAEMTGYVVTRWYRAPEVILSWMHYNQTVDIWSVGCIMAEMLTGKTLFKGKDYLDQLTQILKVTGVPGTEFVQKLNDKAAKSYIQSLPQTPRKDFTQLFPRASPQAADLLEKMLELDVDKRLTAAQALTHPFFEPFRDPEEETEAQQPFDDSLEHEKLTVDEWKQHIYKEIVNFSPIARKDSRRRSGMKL

With `Cn1c([S+](C)[O-])nc(-c2ccc(F)cc2)c1-c1ccnc(N)c1` (centres undefined) the IC50 [1] was 2000 nM, the IC50 [2] was 9900 nM and the IC50 [3] was 3500 nM. For the same compound, the IC50 [4] was > 10000 nM, the IC50 [5] was 2400 nM and the IC50 [6] was 700 nM. For the same compound, the inhibition (Homo sapiens [7]) was “inactive”, the inhibition [8] was “inactive” and the inhibition [9] was “inactive”. For the same compound, the inhibition [10] was “inactive”, the IC50 [11] was 710 nM and the Tmax [12] was 4.7 h. It also gave a Tmax [13] of 5 h, a Tmax [14] of 6 h and a Tmax [15] of 6.7 h. It also gave a Tmax [16] of 5 h, a Tmax [17] of 6 h and a Cmax [18] of 190 nM. The Cmax [19] was 600 nM, the Cmax [20] was 150 nM and the Cmax [21] was 140 nM. The Cmax [22] was 360 nM, the Cmax [23] was 420 nM and the AUC(0-t) [24] was 2.95 µM·h. The AUC(0-t) [25] was 8.73 µM·h, the AUC(0-t) [26] was 2.82 µM·h and the AUC(0-t) [27] was 2.6 µM·h. It also gave an AUC(0-t) [28] of 6.38 µM·h, an AUC(0-t) [29] of 7.37 µM·h and an AUC(0-inf) [30] of 3.43 µM·h. For the same compound, the AUC(0-inf) [31] was 9.4 µM·h, the AUC(0-inf) [32] was 3.29 µM·h and the AUC(0-inf) [33] was 3.07 µM·h. For the same compound, the AUC(0-inf) [34] was 7.17 µM·h, the AUC(0-inf) [35] was 8.55 µM·h and the half-life [36] was 9.5 h. The half-life [37] was 9 h, the half-life [38] was 11.3 h and the half-life [39] was 10.7 h. For the same compound, the half-life [40] was 10.9 h, the half-life [41] was 11.3 h and the Activity (Homo sapiens [42]) was “Non-Toxic”. The fraction unbound [43] was 0.5 and the inhibition [44] was “inactive”.
`CC(=O)Nc1cc(-c2c(-c3ccc(F)cc3)nc([S+](C)[O-])n2C)ccn1` (centres undefined) gave an IC50 [1] of 200 to 400 nM, an IC50 [2] of 2900 nM and an IC50 [3] of 1900 nM. The IC50 [4] was 6400 nM, the IC50 [5] was 1100 nM and the IC50 [6] was 800 nM. The inhibition (Homo sapiens [7]) was “inactive”, the inhibition [8] was 36% and the inhibition [9] was 51%. The inhibition [10] was 35%, the IC50 [11] was 710 nM and the inhibition in vivo at 10 mg/kg (Rattus norvegicus) was 76%. For the same compound, the Tmax [12] was 2.2 h, the Tmax [13] was 1.5 h and the Tmax [14] was 3.3 h. For the same compound, the Tmax [15] was 3.7 h, the Tmax [16] was 2.9 h and the Tmax [17] was 2.3 h. For the same compound, the Cmax [18] was 200 nM, the Cmax [19] was 590 nM and the Cmax [20] was 140 nM. It also gave a Cmax [21] of 140 nM, a Cmax [22] of 310 to 314 nM and a Cmax [23] of 420 nM. For the same compound, the AUC(0-t) [24] was 0.95 µM·h, the AUC(0-t) [25] was 3.4 µM·h and the AUC(0-t) [26] was 0.73 µM·h. The AUC(0-t) [27] was 0.79 µM·h, the AUC(0-t) [28] was 1.99 µM·h and the AUC(0-t) [29] was 2.65 µM·h. The AUC(0-inf) [30] was 1.04 µM·h, the AUC(0-inf) [31] was 3.58 µM·h and the AUC(0-inf) [32] was 0.82 µM·h. The AUC(0-inf) [33] was 0.88 µM·h, the AUC(0-inf) [34] was 2.24 µM·h and the AUC(0-inf) [35] was 3.05 µM·h. For the same compound, the half-life [36] was 2.7 h, the half-life [37] was 3.2 h and the half-life [38] was 2.8 h. It also gave a half-life [39] of 2.8 h, a half-life [40] of 3.3 h and a half-life [41] of 3.4 h. For the same compound, the Activity (Homo sapiens [42]) was “Non-Toxic”, the fraction unbound [43] was 0.5 and the inhibition [44] was “inactive”.
